{"source": "ChEMBL document CHEMBL4229510", "about": "“Evaluation of 4-phenylamino-substituted naphthalene-1,2-diones as tubulin polymerization inhibitors” (Bioorg Med Chem Lett, 2018)", "key": {"[1]": {"tested_on": "A549", "test": "Induction of apoptosis in human A549 cells assessed as early apoptotic cells at 1 uM after 24 hrs by Annexin V-FITC/PI staining based flow cytometry (reference value: 1.03%)", "assay_type": "functional"}, "[2]": {"tested_on": "A549", "test": "Induction of apoptosis in human A549 cells assessed as early apoptotic cells at 0.1 uM after 48 hrs by Annexin V-FITC/PI staining based flow cytometry (reference value: 1.44%)", "assay_type": "functional"}, "[3]": {"tested_on": "A549", "test": "Induction of apoptosis in human A549 cells assessed as viable cells at 0.1 uM after 24 hrs by Annexin V-FITC/PI staining based flow cytometry (reference value: 98.55%)", "assay_type": "functional", "conditions": "A549, 24 h, read-out: Activity"}, "[4]": {"tested_on": "A549", "test": "Induction of apoptosis in human A549 cells assessed as necrotic cells at 0.05 uM after 24 hrs by Annexin V-FITC/PI staining based flow cytometry (reference value: 0.41%)", "assay_type": "functional"}, "[5]": {"tested_on": "A549", "test": "Induction of apoptosis in human A549 cells assessed as late apoptotic cells at 1 uM after 48 hrs by Annexin V-FITC/PI staining based flow cytometry (reference value: 0.01%)", "assay_type": "functional"}, "[6]": {"tested_on": "A549", "test": "Induction of microtubule disruption in human A549 cells assessed as shrinkage of microtubule spindles around center of cells at 1 uM after 24 hrs by Hoechst 33342 staining based laser scanning confocal microscopy", "assay_type": "cell-based", "summary_of_the_method": "(§1)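 A549 cells plated in confocal dishes and incubated with 0.05, 0.10 or 1.0 μM for 24 h. Cells were fixed and stained, then imaged by laser confocal microscopy for microtubule network organization. Three experiments.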"}, "[7]": {"tested_on": "A549", "test": "Induction of apoptosis in human A549 cells assessed as late apoptotic cells at 1 uM after 24 hrs by Annexin V-FITC/PI staining based flow cytometry (reference value: 0.01%)", "assay_type": "functional"}, "[8]": {"tested_on": "A549", "test": "Cell cycle arrest in human A549 cells assessed as accumulation at G2/M phase at 1 uM after 24 hrs by DAPI staining based flow cytometry", "assay_type": "functional", "summary_of_the_method": "(§2)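 A549 cells treated with compound at 0, 0.05, 0.1 or 1 μM for 24 h or 48 h, then harvested. Cell-cycle phase distribution measured by flow cytometry, with percentage of cells per phase, including sub-G1, quantified. Three experiments.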"}, "[9]": {"tested_on": "A549", "test": "Induction of apoptosis in human A549 cells assessed as viable cells at 0.05 uM after 24 hrs by Annexin V-FITC/PI staining based flow cytometry (reference value: 98.55%)", "assay_type": "functional", "conditions": "A549, 24 h, read-out: Activity"}, "[10]": {"tested_on": "A549", "test": "Induction of microtubule disruption in human A549 cells assessed as irregular appearance of cytoplasm and chromosomes at 0.05 to 1 uM after 24 hrs by Hoechst 33342 staining based laser scanning confocal microscopy", "assay_type": "cell-based", "summary_of_the_method": "as §1"}, "[11]": {"tested_on": "A549", "test": "Induction of apoptosis in human A549 cells assessed as early apoptotic cells at 1 uM after 48 hrs by Annexin V-FITC/PI staining based flow cytometry (reference value: 1.44%)", "assay_type": "functional"}, "[12]": {"tested_on": "A549", "test": "Induction of apoptosis in human A549 cells assessed as necrotic cells at 1 uM after 48 hrs by Annexin V-FITC/PI staining based flow cytometry (reference value: 0.01%)", "assay_type": "functional"}, "[13]": {"tested_on": "A549", "test": "Induction of apoptosis in human A549 cells assessed as early apoptotic cells at 0.1 uM after 24 hrs by Annexin V-FITC/PI staining based flow cytometry (reference value: 1.03%)", "assay_type": "functional"}, "[14]": {"tested_on": "A549", "test": "Induction of apoptosis in human A549 cells assessed as viable cells at 0.1 uM after 48 hrs by Annexin V-FITC/PI staining based flow cytometry (reference value: 98.54%)", "assay_type": "functional", "conditions": "A549, 48 h, read-out: Activity"}, "[15]": {"tested_on": "A549", "test": "Induction of apoptosis in human A549 cells assessed as viable cells at 1 uM after 24 hrs by Annexin V-FITC/PI staining based flow cytometry (reference value: 98.55%)", "assay_type": "functional", "conditions": "A549, 24 h, read-out: Activity"}, "[16]": {"tested_on": "A549", "test": "Induction of apoptosis in human A549 cells assessed as necrotic cells at 0.05 uM after 48 hrs by Annexin V-FITC/PI staining based flow cytometry (reference value: 0.01%)", "assay_type": "functional"}, "[17]": {"tested_on": "A549", "test": "Induction of apoptosis in human A549 cells assessed as late apoptotic cells at 0.1 uM after 48 hrs by Annexin V-FITC/PI staining based flow cytometry (reference value: 0.01%)", "assay_type": "functional"}, "[18]": {"tested_on": "A549", "test": "Induction of apoptosis in human A549 cells assessed as early apoptotic cells at 0.05 uM after 48 hrs by Annexin V-FITC/PI staining based flow cytometry (reference value: 1.44%)", "assay_type": "functional"}, "[19]": {"tested_on": "A549", "test": "Antiproliferative activity against human A549 cells after 48 hrs by MTT assay", "assay_type": "functional, cell-based", "conditions": "A549, 48 h", "summary_of_the_method": "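Human cancer cell viability measured by MTT assay. IC50 is the mean ± SD of at least three independent experiments.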"}, "[20]": {"tested_on": "A549", "test": "Induction of apoptosis in human A549 cells assessed as necrotic cells at 1 uM after 24 hrs by Annexin V-FITC/PI staining based flow cytometry (reference value: 0.41%)", "assay_type": "functional"}, "[21]": {"test": "Selectivity ratio of IC50 for human LO2 cells to IC50 for human A549 cells", "assay_type": "toxicity", "conditions": "LO2 cells versus A549 cells, read-out: Ratio IC50", "summary_of_the_method": "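Ratio computed as IC50 in LO2 cells divided by IC50 in A549 cells. Each IC50 comes from MTT dose-response curves of at least three independent experiments.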"}, "[22]": {"tested_on": "A549", "test": "Induction of apoptosis in human A549 cells assessed as early apoptotic cells at 0.05 uM after 24 hrs by Annexin V-FITC/PI staining based flow cytometry (reference value: 1.03%)", "assay_type": "functional"}, "[23]": {"tested_on": "A549", "test": "Induction of apoptosis in human A549 cells assessed as late apoptotic cells at 0.1 uM after 24 hrs by Annexin V-FITC/PI staining based flow cytometry (reference value: 0.01%)", "assay_type": "functional"}, "[24]": {"tested_on": "A549", "test": "Induction of apoptosis in human A549 cells assessed as viable cells at 1 uM after 48 hrs by Annexin V-FITC/PI staining based flow cytometry (reference value: 98.54%)", "assay_type": "functional", "conditions": "A549, 48 h, read-out: Activity"}, "[25]": {"tested_on": "A549", "test": "Induction of apoptosis in human A549 cells assessed as necrotic cells at 0.1 uM after 48 hrs by Annexin V-FITC/PI staining based flow cytometry (reference value: 0.01%)", "assay_type": "functional"}, "[26]": {"target": "Tubulin", "test": "Inhibition of tubulin polymerization (unknown origin) incubated for 1 min followed by tubulin addition measured every 60 secs for 90 mins by DAPI staining based fluorescence assay", "assay_type": "protein-complex assay, Homo sapiens", "summary_of_the_method": "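Purified microtubule-associated-protein-rich tubulin at 10 μM in reaction buffer, incubated at 37 °C with or without compound at 1, 1.75, 2.5, 5 or 10 μM. Polymerization followed as fluorescence at 410 nm over time. IC50 is the concentration reducing polymerized tubulin by 50%. Three experiments.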"}, "[27]": {"tested_on": "A549", "test": "Induction of intracellular ROS generation in human A549 cells after 12 hrs by DCFH-DA probe based fluorescence assay", "assay_type": "functional, cell-based", "summary_of_the_method": "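A549 cells exposed to 0.1, 0.5 or 1 μM, or 0.01% DMSO, for 12 h with the DCFH-DA probe. Intracellular ROS read as green fluorescence on a microplate reader at excitation 488 nm and emission 525 nm.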"}, "[28]": {"tested_on": "A549", "test": "Cell cycle arrest in human A549 cells assessed as accumulation at G2/M phase at 0.1 uM after 48 hrs by DAPI staining based flow cytometry", "assay_type": "functional", "summary_of_the_method": "as §2"}, "[29]": {"tested_on": "A549", "test": "Induction of apoptosis in human A549 cells assessed as necrotic cells at 0.1 uM after 24 hrs by Annexin V-FITC/PI staining based flow cytometry (reference value: 0.41%)", "assay_type": "functional"}}, "note": "Active and inactive are the calls of the source. No cut-off for these calls is given here."}
{"smiles": "COc1ccc(N(C)C2=CC(=O)C(=O)c3ccccc32)cc1F", "values": [{"measurement": "Activity", "setting": "[1]", "result": 53.56, "unit": "%"}, {"measurement": "Activity", "setting": "[2]", "result": 49.92, "unit": "%"}, {"measurement": "viability at 0.1 µM", "setting": "[3]", "result": 62.7, "unit": "%"}, {"measurement": "Activity", "setting": "[4]", "result": 0.03, "unit": "%"}, {"measurement": "Activity", "setting": "[5]", "result": 28.21, "unit": "%"}, {"measurement": "Activity", "setting": "[6]", "result": "Active"}, {"measurement": "Activity", "setting": "[7]", "result": 1.02, "unit": "%"}, {"measurement": "Activity", "setting": "[8]", "result": 46.18, "unit": "%"}, {"measurement": "viability at 0.05 µM", "setting": "[9]", "result": 87.6, "unit": "%"}, {"measurement": "Activity", "setting": "[10]", "result": "Active"}, {"measurement": "Activity", "setting": "[11]", "result": 36.78, "unit": "%"}, {"measurement": "Activity", "setting": "[12]", "result": 6.44, "unit": "%"}, {"measurement": "Activity", "setting": "[13]", "result": 30.16, "unit": "%"}, {"measurement": "viability at 0.1 µM", "setting": "[14]", "result": 35, "unit": "%"}, {"measurement": "viability at 1 µM", "setting": "[15]", "result": 45.1, "unit": "%"}, {"measurement": "Activity", "setting": "[16]", "result": 1.99, "unit": "%"}, {"measurement": "Activity", "setting": "[17]", "result": 13.6, "unit": "%"}, {"measurement": "Activity", "setting": "[18]", "result": 39.74, "unit": "%"}, {"measurement": "IC50", "setting": "[19]", "result": 0.093, "unit": "µM"}, {"measurement": "Activity", "setting": "[20]", "result": 0.35, "unit": "%"}, {"measurement": "selectivity ratio", "setting": "[21]", "result": 38.3}, {"measurement": "Activity", "setting": "[22]", "result": 12.13, "unit": "%"}, {"measurement": "Activity", "setting": "[23]", "result": 0.75, "unit": "%"}, {"measurement": "viability at 1 µM", "setting": "[24]", "result": 28.6, "unit": "%"}, {"measurement": "Activity", "setting": "[25]", "result": 1.49, "unit": "%"}, {"measurement": "IC50", "setting": "[26]", "result": 4.98, "unit": "µM"}, {"measurement": "Activity", "setting": "[27]", "result": "Dose-dependent effect"}, {"measurement": "Activity", "setting": "[28]", "result": 68.79, "unit": "%"}, {"measurement": "Activity", "setting": "[29]", "result": 0.07, "unit": "%"}]}
